Test results: ChEMBL document CHEMBL3227924, “Pharmacologically active sulfoximides: 5-hexyl-7-)S-methylsulfonimidoly) xanthone-2-carboxylic acid, a potent antiallergic agent” (1979)
Calls of active or inactive are those of the source. The rule behind the calls is not given here.

Key:
Type in all cases: functional
Rattus norvegicus [1] = experiment: Antiallergic activity in iv dosed ovalbumin-sensitized CFHB rat assessed as inhibition of passive cutaneous anaphylaxis after 30 mins by Evans blue staining; conditions: 0.5 h
Method in brief: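 Rats passively sensitized with 0.1 mL of 1:25 donor anti-ovalbumen serum (IgE plus IgG) at four dorsal sites, then challenged iv 72 h later with ovalbumen 1 mg plus 1% Evans blue (0.5 mL). Compound in Tris buffer/saline given iv 30 s before challenge at ≥3 doses, ≥7 rats per group. Blue spots scored 0–4 at 30 min. ED50 read from the dose–response curve of % inhibition versus controls.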

Rattus norvegicus [2] = experiment: Antiallergic activity in po dosed ovalbumin-sensitized CFHB rat assessed as inhibition of passive cutaneous anaphylaxis after 30 mins by Evans blue staining
Rattus norvegicus [3] = experiment: Antiallergic activity in ovalbumin-sensitized CFHB rat assessed as inhibition of passive cutaneous anaphylaxis at 10 mg/kg, iv after 30 mins by Evans blue staining
Method in brief: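 Sensitized with diluted (1:25) donor serum at four back sites. Challenge came 72 h later, iv, with ovalbumen 1 mg and 1% Evans blue 0.5 mL. Compound dissolved in Tris buffer, diluted in saline, and injected iv 30 s pre-challenge. Groups had at least seven rats, with matched controls. Skin spots were scored 0–4 for severity and area after 30 min. % inhibition came from the test versus control score difference.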

Structure (SMILES)	ED50 (Rattus norvegicus [1]) [mg/kg]	ED50 (Rattus norvegicus [2]; 0.5 h) [mg/kg]	other results
CS(=O)(=NC(N)=O)c1ccc2oc3ccc(C(=O)O)cc3c(=O)c2c1 (stereo not drawn)	0.11	8.6	–
CCOC(=O)C1=CN=S(=O)(c2ccc3oc4ccc(C(=O)O)cc4c(=O)c3c2)C=C1O (stereo not drawn)	–	–	inhibition (Rattus norvegicus [3]): inactive
CS(=N)(=O)c1ccc2oc3ccccc3c(=O)c2c1 (stereo not drawn)	–	–	inhibition (Rattus norvegicus [3]): inactive
CS(=N)(=O)c1ccc2oc3ccc(C(=O)O)cc3c(=O)c2c1 (stereo not drawn)	0.033	2.72	–
Cc1ccc(S(=O)(=O)N=S(C)(=O)c2ccc3oc4ccc(C(=O)O)cc4c(=O)c3c2)cc1 (stereo not drawn)	3.93	–	–
CS(=O)(=NC(=O)c1ccccc1)c1ccc2oc3ccc(C(=O)O)cc3c(=O)c2c1 (stereo not drawn)	0.68	–	–
Cc1ccc(S(=O)(=O)/N=S(\C)c2ccc3oc4ccc(C(=O)O)cc4c(=O)c3c2)cc1 (stereo not drawn)	0.43	–	–
CCCCCCc1cc(S(C)(=N)=O)cc2c(=O)c3cc(C(=O)O)ccc3oc12 (stereo not drawn) [SUDEXANOX]	0.005	0.19	–
CCCCCOc1cc(S(C)(=N)=O)cc2c(=O)c3cc(C(=O)O)ccc3oc12 (stereo not drawn)	0.005	1.62	–
O=C([O-])c1cc(=O)c2c(OCC(O)COc3cccc4oc(C(=O)[O-])cc(=O)c34)cccc2o1.[Na+].[Na+] [CROMOLYN SODIUM]	1.21	–	ED50 (Rattus norvegicus [2]): inactive
CCOC(=O)N=S(C)(=O)c1ccc2oc3ccc(C(=O)O)cc3c(=O)c2c1 (stereo not drawn)	–	–	inhibition in vivo at 10 mg/kg (Rattus norvegicus [3]; 0.5 h): 89%
CC(=O)N=S(C)(=O)c1ccc2oc3ccc(C(=O)O)cc3c(=O)c2c1 (stereo not drawn)	0.065	–	–
CCCCCCc1cc(S(C)(=O)=NC(N)=O)cc2c(=O)c3cc(C(=O)O)ccc3oc12 (stereo not drawn)	0.009	–	–
